Published values from different studies.
Compare with care: the assays were run in different laboratories.
Target: Tyrosine-protein kinase receptor TYRO3 (TYRO3, Homo sapiens, UniProt Q06418)
Residues used in one study (Q06418 41-890): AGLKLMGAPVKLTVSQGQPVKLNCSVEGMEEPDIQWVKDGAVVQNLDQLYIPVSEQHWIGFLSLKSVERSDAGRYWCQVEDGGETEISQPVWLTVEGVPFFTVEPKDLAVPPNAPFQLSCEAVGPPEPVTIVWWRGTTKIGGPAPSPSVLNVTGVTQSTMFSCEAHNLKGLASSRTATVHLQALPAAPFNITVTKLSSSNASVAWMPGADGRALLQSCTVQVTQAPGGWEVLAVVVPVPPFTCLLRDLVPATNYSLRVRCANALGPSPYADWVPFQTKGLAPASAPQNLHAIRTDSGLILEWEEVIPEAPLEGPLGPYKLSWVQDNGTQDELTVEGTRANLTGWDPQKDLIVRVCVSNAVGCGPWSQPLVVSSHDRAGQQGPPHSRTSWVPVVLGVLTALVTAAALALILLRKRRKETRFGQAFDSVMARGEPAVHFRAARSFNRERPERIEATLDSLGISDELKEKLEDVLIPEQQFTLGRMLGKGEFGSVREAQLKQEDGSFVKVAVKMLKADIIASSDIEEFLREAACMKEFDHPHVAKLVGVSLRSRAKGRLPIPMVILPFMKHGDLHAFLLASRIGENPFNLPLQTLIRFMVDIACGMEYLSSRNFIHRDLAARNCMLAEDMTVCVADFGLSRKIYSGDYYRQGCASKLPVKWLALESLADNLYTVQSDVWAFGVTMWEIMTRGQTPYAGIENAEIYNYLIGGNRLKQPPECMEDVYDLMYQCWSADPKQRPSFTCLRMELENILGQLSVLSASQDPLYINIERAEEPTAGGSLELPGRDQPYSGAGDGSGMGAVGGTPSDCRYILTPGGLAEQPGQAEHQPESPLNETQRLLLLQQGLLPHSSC

| SMILES | effect on | method | tested at | remaining binding [%] |
| --- | --- | --- | --- | --- |
| c1cnn2ncc(-c3ccnc(N4CCC45COC5)n3)c2c1 | binding |  | 1 µM | 73 |
| O=C(c1ccc(Nc2ncc(Cl)c(-c3ccc(Cl)s3)n2)cc1)N1CCC(N2CCCC2)CC1 | binding | competition with immobilised ligand | 1 µM | 57 |
| Nc1c(C(=O)NCc2ccc(C(=O)NCCCC3CCCCC3)cc2)cnn1-c1ccccc1 | cell-free assay | competition with immobilised ligand | 0.1 µM | 100 |
| O=C(NCCCN1CCOCC1)c1ccc(Nc2nccc(-c3cc4ccccc4s3)n2)cc1 | binding | competition with immobilised ligand | 1 µM | 90 |
| CNCc1ccccc1-c1csc([C@H](C)Nc2nc(C)nc3cc(OC)c(OC)cc23)c1 | cell-free assay | competition with immobilised ligand | 1 µM | 100 |
| COc1ccnn2ncc(-c3ccnc(N(C)C)n3)c12 | binding |  | 1 µM | 100 |
| Cn1nc(C(=O)NCc2ccc(C(=O)O)cc2)cc1-c1ccc2[nH]ccc2c1 | cell-free assay | competition with immobilised ligand | 0.1 µM | 100 |
| C[C@@H](c1ccc(-n2cnc3c(N)ncnc32)cc1)N1CCc2nn(C)c(Cc3ccccc3)c2C1=O | binding | competition with immobilised ligand | 0.1 µM | 100 |
| F[C@@H]1CCN(c2nccc(-c3cnn4ncccc34)n2)C1 | binding |  | 1 µM | 89 |
| COc1ncc2cc3ccccc3nc2c1C#N | cell-free assay | competition with immobilised ligand | 5 µM | 96 |
| N[C@@H]1CCN(c2nccc(-c3cnn4ncccc34)n2)C1 | binding |  | 1 µM | 100 |
| C=CC(=O)N1CCC(C(=O)NCC(=O)N2CCN(c3nc(-c4cnc(N)nc4C(F)F)nc(N4CCOCC4)n3)CC2)CC1 | binding | competition with immobilised ligand | 1 µM | 100 |
| CS(=O)(=O)NCC[C@H](NC(=O)c1cncc2c1cnn2-c1ccc(F)cc1)c1ccnc(S(C)(=O)=O)c1 | cell-free assay | competition with immobilised ligand | 1 µM | 94 |
| COc1cnc(Nc2cccc(S(N)(=O)=O)c2)nc1N1CCN(c2ccccc2)C(=O)C1 | binding | competition with immobilised ligand | 1 µM | 100 |
| CNC(=O)c1ccc(Nc2ncc(C(F)(F)F)c(NCc3nccnc3N(C)S(C)(=O)=O)n2)cc1 | cell-free assay | competition with immobilised ligand | 0.1 µM | 100 |
| Cc1cnc(Nc2ccc(C(=O)N3CCC(N4CCCC4)CC3)cc2)nc1-c1cc2ccccc2s1 | binding | competition with immobilised ligand | 1 µM | 58 |
| C[C@@H](c1cccc(C#N)c1)n1cc(Cl)cc(C(N)=O)c1=N | cell-free assay | competition with immobilised ligand | 1 µM | 68 |
| Nc1ncc2c(n1)-c1c([nH]c3ccc(C#CC4CC4)cc13)CCCC2 | binding | competition with immobilised ligand | 1 µM | 100 |
| CN(C)c1nccc(-c2cnc3ncccn23)n1 | binding |  | 1 µM | 100 |
| O=C(NCC1CCOCC1)c1n[nH]cc1NC(=O)c1c(F)cccc1F | binding | competition with immobilised ligand | 1 µM | 99 |
| C[C@@H]1CCN(c2nccc(-c3cnn4ncccc34)n2)C1 | binding |  | 1 µM | 100 |
| CCc1ccccc1C(=O)Nc1n[nH]c2c(C)c(F)c(C3C(C#N)=C(C)N(C)C(C)=C3C#N)cc12 | cell-free assay | competition with immobilised ligand | 1 µM | 100 |
